Results: article PMC7299768 (Journal of controlled release : official journal of the …, 2020)

Experiments:
Drug loading efficiency = type: physicochemical; conditions: (encapsulated drug/total drug) x100%; natural lipid NPs
Procedure, shortened: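 Loading into natural-lipid nanoparticles measured by dialysis in 10 K MWCO mini devices pre-equilibrated with release medium (3% MeOH, 0.1% Polysorbate 80 in PBS, pH 7.4). Entrapped drug is apical minus basal concentration; free drug is basal concentration. Quantified by HPLC-UV (C18 column, 282 nm). Efficiency = encapsulated/total drug ×100%, from three batches.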

inflamed Raw 264.7 cells = assay: In vitro anti-inflammation assay; type: cell-based; conditions: 1.0 μg/mL; for IL-1β gene expression / IL-6 gene expression / IL-10 gene expression / TNF-α gene expression: LPS-inflamed Raw 264.7 cells, RT-PCR; for Anti-inflammatory activities compared with 6-shogaol: inflamed Raw 264.7 cells
wounded Caco-2 BBE cells = assay: In vitro wound-healing assay; type: cell-based; conditions: 0.6 mL of 1.0 μg/mL solution; ECIS
Procedure, shortened: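 Caco-2 BBE cells were grown on ECIS 8W1E electrode plates in humidified 5% CO₂. At confluence, medium with or without test compound (1.0 μg/mL) or control formulation was added. Monolayers were wounded by a 30 s pulse (40 kHz, 4.5 V), and recovery was followed as impedance, with resistance measured at 500 Hz and 1 V.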

[1] = Pharmacokinetics and tissue bio-distribution after single oral administration; type: in vivo, C57BL/6J mice; conditions: for Level in most of the blood samples: after oral free-6-S or 6-S-NL 5 mg/kg
Procedure, shortened: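 Single oral gavage of 5 mg/kg to fasted (4 h) female C57BL/6J mice, as free test compound in 0.5% CMC-Na/PBS or as lipid nanoparticles in PBS. Sparse sampling, 3 mice/time point: blood (K₂EDTA) 5 min–8 h; stomach, small intestine, colon, liver and kidney 15 min–8 h. Acetonitrile precipitation, LC-MS/MS (MRM) of parent and metabolites. Cmax and Tmax observed; T1/2 = ln2/k.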

[2] = cited from earlier work
[3] = oral 5 mg/kg, compared to the 6-S-NL group

Row | SMILES | Drug loading efficiency (Drug loading efficiency) | IL-1β gene expression (inflamed Raw 264.7 cells) | IL-6 gene expression (inflamed Raw 264.7 cells) | IL-10 gene expression (inflamed Raw 264.7 cells) | TNF-α gene expression (inflamed Raw 264.7 cells) | Anti-inflammatory activities compared with 6-shogaol (inflamed Raw 264.7 cells) | Healing of wounded Caco-2 epithelial monolayers compared with 6-shogaol (wounded Caco-2 BBE cells) | Level in most of the blood samples [1] | Effective 6-shogaol concentration in vitro [2] | Tmax of 6-shogaol in the colon ([1]; oral 5 mg/kg) | M13 concentrations in the small intestine, comparison ([1]; oral 5 mg/kg, compared to 6-S-NL) | AUC values of M2 and M13 in liver and kidney tissues, comparison [1, 3] | Exposure (AUC) of 6-shogaol in stomach and small intestine tissues, comparison [1, 3]
1 | CCCCCC(CC(=O)CCc1ccc(O)c(OC)c1)SC[C@H](NC(=O)CC[C@H](N)C(=O)O)C(=O)NCC(=O)O (stereo partly shown) [M13] | 83.3 ± 1.9% | down-regulate | down-regulate | up-regulate | down-regulate | higher | healed significantly faster | below the LLOQ | – | – | – | – | –
2 | CCCCCC(CC(=O)CCc1ccc(O)c(OC)c1)SC[C@H](N)C(=O)O (stereo partly shown) [M2] | 91.3 ± 3.1% | down-regulate | down-regulate | up-regulate | down-regulate | higher | healed significantly faster | below the LLOQ | – | – | – | – | –
3 | CCCCC/C=C/C(=O)CCc1ccc(O)c(OC)c1 [6-shogaol] | 89.1 ± 2.6% | – | – | – | – | – | – | – | about 1 μg/mL | 1.5 h | higher | higher | significantly higher
